# Measured values published in ChEMBL document CHEMBL1131013, “Synthesis and evaluation of analogues of the partial agonist 6-(propyloxy)-4-(methoxymethyl)-beta-carboline-3-carboxylic acid ethyl ester (6-PBC) and the full agonist 6-(benzyloxy)-4-(methoxymethyl)-beta-carboline-3-carboxylic acid ethyl ester (Zk 93423) at wild type and recombinant GABAA receptors” (J Med Chem, 1998).
# Target: GABA-A receptor; alpha-6/beta-3/gamma-2 (Homo sapiens, UniProt P18507+P28472+Q16445)
# Experiment: Binding affinity measured using LtK- cell membranes expressing Gamma-aminobutyric acid A receptor alpha-6-beta-3-gamma-2
# In short: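 Ltk- cells expressing human α6β3γ2, scraped into PBS and resuspended in 10 mM KH2PO4/100 mM KCl pH 7.4. 1 h at 4 °C to equilibrium, filtration, scintillation counting.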
# GABA-A receptor; alpha-6/beta-3/gamma-2, sequence (Q16445 whole entry, one chain of several): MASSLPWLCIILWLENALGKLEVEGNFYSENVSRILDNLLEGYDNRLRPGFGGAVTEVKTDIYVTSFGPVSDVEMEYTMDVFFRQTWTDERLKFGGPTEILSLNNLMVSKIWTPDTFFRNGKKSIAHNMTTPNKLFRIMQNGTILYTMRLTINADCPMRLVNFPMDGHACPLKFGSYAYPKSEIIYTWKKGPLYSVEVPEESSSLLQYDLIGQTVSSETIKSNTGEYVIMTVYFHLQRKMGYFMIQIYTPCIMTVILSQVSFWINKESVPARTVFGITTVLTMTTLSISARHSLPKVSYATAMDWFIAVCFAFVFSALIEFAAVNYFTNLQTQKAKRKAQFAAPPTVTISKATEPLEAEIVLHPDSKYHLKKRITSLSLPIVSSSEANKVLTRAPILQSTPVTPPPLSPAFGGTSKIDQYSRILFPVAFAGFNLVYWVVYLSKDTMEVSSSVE
row,Structure (SMILES),Ki
1,CCOc1cc2c(cn1)[nH]c1ccccc12,> 1000 nM
2,CCOC(=O)c1[nH]cc2nc3ccc(OC)cc3c-2c1COC,> 10000 nM
3,CCCOc1ccc2[nH]c3cnc(C(=O)OCC)c(COC)c3c2c1,1340 nM
4,CCCOc1ccc2[nH]c3cnc(OCCC)c(COC)c3c2c1,> 10000 nM
5,CCOC(=O)c1[nH]cc2nc3ccc(OCc4cccc5ccccc45)cc3c-2c1CC,> 10000 nM
6,COCc1c(N=C=S)[nH]cc2nc3ccc(OCc4ccccc4)cc3c1-2,> 10000 nM
7,CCCCCCCCOc1ccc2[nH]c3cnc(C(=O)OCC)c(CC)c3c2c1,> 30000 nM
8,CCCCCCCCOc1ccc2[nH]c3cnc(C(=O)OCC)c(COC)c3c2c1,> 3000 nM

# Target: T1, GABA-A receptor; alpha-5/beta-3/gamma-2 (Homo sapiens, UniProt P18507+P28472+P31644)
# T1 sequence (P18507 whole entry): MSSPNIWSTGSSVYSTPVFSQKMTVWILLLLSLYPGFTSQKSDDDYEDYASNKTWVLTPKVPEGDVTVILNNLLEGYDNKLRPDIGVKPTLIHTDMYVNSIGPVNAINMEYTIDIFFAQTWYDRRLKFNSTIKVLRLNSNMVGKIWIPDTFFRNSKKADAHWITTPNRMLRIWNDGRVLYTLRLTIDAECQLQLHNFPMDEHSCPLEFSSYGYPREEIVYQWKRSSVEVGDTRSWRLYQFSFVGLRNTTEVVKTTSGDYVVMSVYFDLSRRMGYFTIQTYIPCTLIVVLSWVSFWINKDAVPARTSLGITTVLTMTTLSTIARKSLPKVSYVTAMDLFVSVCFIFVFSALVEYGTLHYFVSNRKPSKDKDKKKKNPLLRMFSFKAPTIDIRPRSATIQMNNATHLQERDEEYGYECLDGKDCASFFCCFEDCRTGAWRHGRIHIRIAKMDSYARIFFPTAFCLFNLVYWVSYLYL
# T1 sequence (P28472 whole entry): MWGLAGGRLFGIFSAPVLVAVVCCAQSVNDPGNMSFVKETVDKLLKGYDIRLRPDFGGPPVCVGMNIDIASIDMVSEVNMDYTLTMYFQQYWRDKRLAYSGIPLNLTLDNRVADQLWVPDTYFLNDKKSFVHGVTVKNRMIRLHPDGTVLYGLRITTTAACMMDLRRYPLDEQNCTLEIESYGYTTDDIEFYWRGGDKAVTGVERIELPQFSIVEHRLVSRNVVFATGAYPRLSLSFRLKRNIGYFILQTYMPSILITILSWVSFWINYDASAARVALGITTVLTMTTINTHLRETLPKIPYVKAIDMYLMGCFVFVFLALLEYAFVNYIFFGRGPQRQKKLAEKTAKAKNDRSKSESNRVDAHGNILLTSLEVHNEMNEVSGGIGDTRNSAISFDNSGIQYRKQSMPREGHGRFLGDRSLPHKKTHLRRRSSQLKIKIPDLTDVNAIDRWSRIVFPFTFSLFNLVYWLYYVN
# T1 sequence (P31644 whole entry): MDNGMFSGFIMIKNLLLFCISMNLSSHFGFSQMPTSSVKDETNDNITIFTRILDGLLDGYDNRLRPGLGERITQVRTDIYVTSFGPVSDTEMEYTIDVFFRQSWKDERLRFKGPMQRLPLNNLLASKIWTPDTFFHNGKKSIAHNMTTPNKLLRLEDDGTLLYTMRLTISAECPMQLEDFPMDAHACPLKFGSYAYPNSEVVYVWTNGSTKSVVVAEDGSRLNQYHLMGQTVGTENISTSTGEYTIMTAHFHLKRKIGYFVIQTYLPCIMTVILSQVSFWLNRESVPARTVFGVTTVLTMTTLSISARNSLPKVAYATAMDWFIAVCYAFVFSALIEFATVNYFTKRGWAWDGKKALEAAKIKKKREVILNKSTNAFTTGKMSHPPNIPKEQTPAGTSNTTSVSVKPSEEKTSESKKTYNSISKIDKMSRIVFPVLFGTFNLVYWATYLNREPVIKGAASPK
# Experiment: Binding affinity for GABA-A alpha-5-beta-3-gamma-2 receptor expressed in L (tk-) cells
# Type: cell-based
# In short: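 Competition binding against [3H]Ro15-1788 (1-2 nM final) on human GABAA receptors expressed in Ltk- cells, scraped into PBS and resuspended in 10 mM KH2PO4/100 mM KCl pH 7.4. Incubated to equilibrium 1 h at 4 °C, filtered, scintillation counted.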
row,Structure (SMILES),Ki
1,CCCCCCCCOc1ccc2[nH]c3cnc(C(=O)OCC)c(CC)c3c2c1,12700 nM

# Target: T2, GABA-A receptor; alpha-3/beta-3/gamma-2 (Homo sapiens, UniProt P18507+P28472+P34903)
# T2 sequence (P18507 whole entry): T1 sequence (P18507 whole entry)
# T2 sequence (P28472 whole entry): T1 sequence (P28472 whole entry)
# T2 sequence (P34903 whole entry): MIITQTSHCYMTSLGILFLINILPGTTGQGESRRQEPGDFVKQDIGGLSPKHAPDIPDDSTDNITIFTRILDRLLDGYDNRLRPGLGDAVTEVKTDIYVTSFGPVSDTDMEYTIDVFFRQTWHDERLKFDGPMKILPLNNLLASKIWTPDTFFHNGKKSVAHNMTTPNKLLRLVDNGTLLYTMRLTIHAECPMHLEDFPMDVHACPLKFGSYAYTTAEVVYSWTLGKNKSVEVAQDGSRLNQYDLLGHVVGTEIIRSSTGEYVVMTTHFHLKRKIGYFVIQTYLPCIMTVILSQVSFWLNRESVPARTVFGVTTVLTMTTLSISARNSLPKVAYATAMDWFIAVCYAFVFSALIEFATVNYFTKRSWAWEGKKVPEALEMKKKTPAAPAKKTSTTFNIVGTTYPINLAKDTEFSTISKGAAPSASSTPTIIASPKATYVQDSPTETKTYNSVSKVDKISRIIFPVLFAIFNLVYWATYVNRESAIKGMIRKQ
# Experiment: Binding affinity measured using LtK- cell membranes expressing GABA alpha-3-beta-3-gamma-2 receptor
row,Structure (SMILES),Ki
1,CCOC(=O)c1[nH]cc2nc3ccc(OC)cc3c-2c1COC,1.72 nM
2,CCCOc1ccc2[nH]c3cnc(C(=O)OCC)c(COC)c3c2c1,2.2 nM
3,CCCOc1ccc2[nH]c3cnc(OCCC)c(COC)c3c2c1,270 nM
4,CCOC(=O)c1[nH]cc2nc3ccc(OCc4cccc5ccccc45)cc3c-2c1CC,300 nM
5,COCc1c(N=C=S)[nH]cc2nc3ccc(OCc4ccccc4)cc3c1-2,58.8 nM
6,CCCCCCCCOc1ccc2[nH]c3cnc(C(=O)OCC)c(CC)c3c2c1,35000 nM
7,CCCCCCCCOc1ccc2[nH]c3cnc(C(=O)OCC)c(COC)c3c2c1,> 3000 nM

# Target: T3, GABA-A receptor; alpha-1/beta-3/gamma-2 (Homo sapiens, UniProt P14867+P18507+P28472)
# T3 sequence (P14867 whole entry): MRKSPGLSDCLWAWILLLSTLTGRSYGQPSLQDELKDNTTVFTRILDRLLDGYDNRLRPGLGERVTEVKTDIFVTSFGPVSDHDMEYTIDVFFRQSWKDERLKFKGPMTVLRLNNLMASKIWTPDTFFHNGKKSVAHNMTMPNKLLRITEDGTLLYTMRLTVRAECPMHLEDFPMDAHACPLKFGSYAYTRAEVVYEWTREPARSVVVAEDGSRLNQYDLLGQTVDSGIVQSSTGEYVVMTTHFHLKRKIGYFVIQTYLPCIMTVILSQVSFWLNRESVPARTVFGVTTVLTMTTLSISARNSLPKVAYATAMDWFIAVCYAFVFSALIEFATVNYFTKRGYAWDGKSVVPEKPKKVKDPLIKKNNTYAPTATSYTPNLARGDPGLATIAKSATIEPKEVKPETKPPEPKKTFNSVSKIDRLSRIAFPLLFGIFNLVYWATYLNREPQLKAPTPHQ
# T3 sequence (P18507 whole entry): T1 sequence (P18507 whole entry)
# T3 sequence (P28472 whole entry): T1 sequence (P28472 whole entry)
# Experiment: Binding affinity measured using LtK- cell membranes expressing GABA alpha-1-beta-3-gamma-2 receptor
row,Structure (SMILES),Ki
1,CCOc1cc2c(cn1)[nH]c1ccccc12,6.43 nM
2,CCOC(=O)c1[nH]cc2nc3ccc(OC)cc3c-2c1COC,0.14 nM
3,CCCOc1ccc2[nH]c3cnc(C(=O)OCC)c(COC)c3c2c1,0.49 nM
4,CCCOc1ccc2[nH]c3cnc(OCCC)c(COC)c3c2c1,24.6 nM
5,CCOC(=O)c1[nH]cc2nc3ccc(OCc4cccc5ccccc45)cc3c-2c1CC,183 nM
6,COCc1c(N=C=S)[nH]cc2nc3ccc(OCc4ccccc4)cc3c1-2,25 nM
7,CCCCCCCCOc1ccc2[nH]c3cnc(C(=O)OCC)c(COC)c3c2c1,> 1000 nM

# Target: T4, GABA-A receptor; alpha-2/beta-3/gamma-2 (Homo sapiens, UniProt P18507+P28472+P47869)
# T4 sequence (P18507 whole entry): T1 sequence (P18507 whole entry)
# T4 sequence (P28472 whole entry): T1 sequence (P28472 whole entry)
# T4 sequence (P47869 whole entry): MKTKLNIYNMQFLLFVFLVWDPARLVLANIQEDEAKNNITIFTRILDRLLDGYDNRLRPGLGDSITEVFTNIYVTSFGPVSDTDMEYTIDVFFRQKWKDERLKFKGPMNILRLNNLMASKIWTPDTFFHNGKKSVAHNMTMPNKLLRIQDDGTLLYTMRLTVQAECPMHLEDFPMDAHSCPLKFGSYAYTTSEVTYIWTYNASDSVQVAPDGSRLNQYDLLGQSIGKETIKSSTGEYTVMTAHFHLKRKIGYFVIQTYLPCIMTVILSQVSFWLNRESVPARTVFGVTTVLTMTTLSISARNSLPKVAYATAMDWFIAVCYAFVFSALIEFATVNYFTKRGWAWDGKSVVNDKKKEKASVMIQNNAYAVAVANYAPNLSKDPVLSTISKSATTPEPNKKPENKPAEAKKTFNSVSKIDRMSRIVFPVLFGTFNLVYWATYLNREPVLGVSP
# Experiment: Binding affinity measured using LtK- cell membranes expressing GABA alpha-2-beta-3-gamma-2 receptor
row,Structure (SMILES),Ki
1,CCOC(=O)c1[nH]cc2nc3ccc(OC)cc3c-2c1COC,1.19 nM
2,CCCOc1ccc2[nH]c3cnc(C(=O)OCC)c(COC)c3c2c1,1.21 nM
3,CCCOc1ccc2[nH]c3cnc(OCCC)c(COC)c3c2c1,214 nM
4,CCOC(=O)c1[nH]cc2nc3ccc(OCc4cccc5ccccc45)cc3c-2c1CC,291 nM
5,COCc1c(N=C=S)[nH]cc2nc3ccc(OCc4ccccc4)cc3c1-2,82.6 nM
6,CCCCCCCCOc1ccc2[nH]c3cnc(C(=O)OCC)c(CC)c3c2c1,29700 nM
7,CCCCCCCCOc1ccc2[nH]c3cnc(C(=O)OCC)c(COC)c3c2c1,> 3000 nM

# Target: T4, GABA-A receptor; alpha-2/beta-3/gamma-2
# Experiment: Binding affinity for GABA-A alpha-2-beta-3-gamma-2 receptor expressed in L(tk-) cells
# Type: cell-based
# In short: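 Competition binding on Ltk- cells expressing human α2β3γ2 GABAA receptors. Cells were scraped into PBS, centrifuged at 3000g and resuspended in phosphate buffer (10 mM KH2PO4, 100 mM KCl, pH 7.4 at 4 °C). Radioligand was [3H]Ro15-1788 at 1–2 nM, with test compound at 10^-9–10^-5 M. Nonspecific binding was defined by 10^-5 M diazepam. Incubation ran 1 h at 4 °C to equilibrium, followed by filtration and scintillation counting.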
row,Structure (SMILES),Ki
1,CCOc1cc2c(cn1)[nH]c1ccccc12,25.1 nM

# Target: T1, GABA-A receptor; alpha-5/beta-3/gamma-2
# Experiment: Binding affinity measured using LtK- cell membranes expressing Gamma-aminobutyric acid A receptor alpha-5-beta-3-gamma-2
row,Structure (SMILES),Ki
1,CCOc1cc2c(cn1)[nH]c1ccccc12,868 nM
2,CCOC(=O)c1[nH]cc2nc3ccc(OC)cc3c-2c1COC,4 nM
3,CCCOc1ccc2[nH]c3cnc(C(=O)OCC)c(COC)c3c2c1,2.4 nM
4,CCCOc1ccc2[nH]c3cnc(OCCC)c(COC)c3c2c1,332 nM
5,CCOC(=O)c1[nH]cc2nc3ccc(OCc4cccc5ccccc45)cc3c-2c1CC,270 nM
6,COCc1c(N=C=S)[nH]cc2nc3ccc(OCc4ccccc4)cc3c1-2,159 nM
7,CCCCCCCCOc1ccc2[nH]c3cnc(C(=O)OCC)c(COC)c3c2c1,> 3000 nM

# Target: GABA-A receptor; anion channel
# Experiment: Displacement of [3H]flunitrazepam from GABA-A Benzodiazepine receptor of rat brain cortical membranes
# Type: cell membranes, Membrane
# In short: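 Rat cerebral cortex homogenized in 50 mM Tris-citrate, pH 7.4, and washed by centrifugation (20000g). […] Nonspecific binding with 10 μM Ro15-1788. Ended by vacuum filtration. IC50 estimated from at least six inhibitor concentrations; mean ± SEM of at least three determinations.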
row,Structure (SMILES),IC50
1,CCOC(=O)c1[nH]cc2nc3ccc(OC)cc3c-2c1COC,1 nM
2,CCCOc1ccc2[nH]c3cnc(C(=O)OCC)c(COC)c3c2c1,8.1 nM
3,CCCOc1ccc2[nH]c3cnc(OCCC)c(COC)c3c2c1,43.2 nM
4,CCOC(=O)c1[nH]cc2nc3ccc(OCc4cccc5ccccc45)cc3c-2c1CC,13.9 nM
5,COCc1c(N=C=S)[nH]cc2nc3ccc(OCc4ccccc4)cc3c1-2,40 nM
6,CCCCCCCCOc1ccc2[nH]c3cnc(C(=O)OCC)c(CC)c3c2c1,> 1000 nM
7,CCCCCCCCOc1ccc2[nH]c3cnc(C(=O)OCC)c(COC)c3c2c1,330 nM
